This note sets out measurements from ChEMBL document CHEMBL1143969, “Synthesis and pharmacological evaluation of bicyclic SNC80 analogues with separated benzhydryl moiety” (Bioorg Med Chem, 2008).

SMILES strings stand for the structures.

In assay [1] the target is T1, Kappa-type opioid receptor (Homo sapiens, UniProt P41145). In words: Displacement of [3H]C1-977 from human kappa opioid receptor expressed in HEK293 cells at 10 uM. It is filed as cell-based. In outline:
(§1)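 SPA format as for mu: membranes diluted 1:34 in 50 mmol/L Tris-HCl, 0.05% NaN3, pH 7.4, mixed with wheatgerm agglutinin SPA beads; 150 min at rt, centrifugation, scintillation counting. Ki determined where inhibition at 10 µM exceeded 50%.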
(Loss of bound radioactivity is the signal in a displacement assay; it reports binding, not function.)

In assay [2] the target is T2, Mu-type opioid receptor (Homo sapiens, UniProt P35372). In words: Displacement of [3H]naloxone from human mu opioid receptor expressed in CHOK1 cells at 10 uM. It is filed as cell-based. The note with it: CHO-K1. In outline:
(§2)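 Membranes in Tris-HCl pH 7.4 + 0.06% BSA, premixed with wheatgerm agglutinin SPA beads; radioligand solution 10 nmol/L (stock), ~25% DMSO in added solutions. Incubated 150 min at rt, centrifuged 20 min at 500 rpm, counted by scintillation proximity. Naloxone defines non-specific binding. Ki determined where inhibition at 10 µM exceeded 50%.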

Assay [3] deals with T3, Delta-type opioid receptor (Homo sapiens, UniProt P41143). In words: Displacement of [3H]deltorphine 2 from human delta opioid receptor expressed in CHOK1 cells at 10 uM. The note with it: CHO-K1. The assay is classed as cell-based. In outline:
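Membranes diluted 1:87 in 50 mmol/L Tris-HCl, 5 mmol/L MgCl2, pH 7.4; radioligand solution 10 nmol/L (stock), 0.5% DMSO. Incubated 120 min at rt, filtered through PEI-soaked GF/B filters, washed three times with cold buffer, dried 1 h at 55 °C, scintillation counted. Naloxone defines non-specific binding. Ki determined where inhibition at 10 µM exceeded 50%.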

Assay [4] concerns the target Nociceptin receptor (Homo sapiens) (UniProt P41146). In words: Displacement of [3H]nociceptin from human ORL1 receptor expressed in HEK293 cells at 10 uM. It is filed as cell-based.
Assay [5] addresses T3, Delta-type opioid receptor. In words: Displacement of [3H]deltorphine 2 from human delta opioid receptor expressed in CHOK1 cells. It is filed as cell-based, CHO-K1. In outline:
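Membranes diluted 1:87 in 50 mmol/L Tris-HCl, 5 mmol/L MgCl2, pH 7.4; radioligand solution 10 nmol/L (stock), 0.5% DMSO. Incubated 120 min at rt, filtered through PEI-soaked GF/B filters, washed three times with cold buffer, dried 1 h at 55 °C, scintillation counted. Naloxone defines non-specific binding.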

In assay [6] the target is T2, Mu-type opioid receptor. The assay is described as follows: Displacement of [3H]naloxone from human mu opioid receptor expressed in CHOK1 cells. It is filed as cell-based, CHO-K1. In outline:
as §2

In assay [7] the target is T1, Kappa-type opioid receptor. The assay is described as follows: Displacement of [3H]C1-977 from human kappa opioid receptor expressed in HEK293 cells. The assay is classed as cell-based. In outline: as §1

Chain of Nociceptin receptor (Homo sapiens) (P41146 whole entry): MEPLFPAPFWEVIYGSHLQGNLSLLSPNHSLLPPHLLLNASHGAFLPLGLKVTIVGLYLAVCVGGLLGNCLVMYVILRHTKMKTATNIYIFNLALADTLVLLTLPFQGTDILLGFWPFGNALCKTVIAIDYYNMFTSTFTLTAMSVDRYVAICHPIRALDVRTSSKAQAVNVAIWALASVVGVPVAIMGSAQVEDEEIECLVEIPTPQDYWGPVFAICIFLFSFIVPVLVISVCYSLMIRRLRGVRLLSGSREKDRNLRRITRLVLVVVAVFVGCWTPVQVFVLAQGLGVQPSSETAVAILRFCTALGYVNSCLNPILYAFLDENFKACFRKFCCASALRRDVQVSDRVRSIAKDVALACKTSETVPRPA
T2 sequence (P35372 whole entry): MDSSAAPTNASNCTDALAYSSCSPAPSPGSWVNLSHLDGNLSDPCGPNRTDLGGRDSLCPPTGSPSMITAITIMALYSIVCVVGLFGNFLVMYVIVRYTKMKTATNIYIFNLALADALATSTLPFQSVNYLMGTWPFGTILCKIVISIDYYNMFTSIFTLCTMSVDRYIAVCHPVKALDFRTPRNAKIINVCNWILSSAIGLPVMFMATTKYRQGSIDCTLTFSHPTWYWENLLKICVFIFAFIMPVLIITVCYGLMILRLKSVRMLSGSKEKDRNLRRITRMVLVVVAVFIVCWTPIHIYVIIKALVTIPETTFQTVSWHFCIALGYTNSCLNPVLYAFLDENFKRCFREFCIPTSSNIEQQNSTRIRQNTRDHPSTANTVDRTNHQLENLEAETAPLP
T3 sequence (P41143 whole entry): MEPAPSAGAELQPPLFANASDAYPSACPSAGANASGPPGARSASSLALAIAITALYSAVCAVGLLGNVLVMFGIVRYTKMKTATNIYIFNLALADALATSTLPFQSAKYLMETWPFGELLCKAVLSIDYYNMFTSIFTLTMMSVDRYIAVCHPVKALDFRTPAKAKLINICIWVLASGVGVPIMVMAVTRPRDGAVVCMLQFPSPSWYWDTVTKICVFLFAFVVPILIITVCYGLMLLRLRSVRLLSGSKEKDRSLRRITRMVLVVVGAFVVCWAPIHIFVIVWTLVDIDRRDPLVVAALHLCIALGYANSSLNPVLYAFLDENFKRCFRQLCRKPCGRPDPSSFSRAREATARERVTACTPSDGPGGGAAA
T1 sequence (P41145 whole entry): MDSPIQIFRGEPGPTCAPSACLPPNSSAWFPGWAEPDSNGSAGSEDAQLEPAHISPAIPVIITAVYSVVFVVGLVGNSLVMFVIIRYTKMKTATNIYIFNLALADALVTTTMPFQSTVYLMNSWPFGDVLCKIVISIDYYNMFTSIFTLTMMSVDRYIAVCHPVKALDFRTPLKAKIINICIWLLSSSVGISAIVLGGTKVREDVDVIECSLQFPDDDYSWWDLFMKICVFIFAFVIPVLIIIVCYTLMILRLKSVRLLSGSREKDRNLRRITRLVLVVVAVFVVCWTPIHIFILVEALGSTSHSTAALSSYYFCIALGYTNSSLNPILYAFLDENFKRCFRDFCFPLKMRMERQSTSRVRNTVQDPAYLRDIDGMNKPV

Consider `C=CCN1C[C@H]2C(c3ccccc3)=CC[C@@H]1CN2Cc1ccc(C(=O)N(CC)CC)cc1`, for which the inhibition – broadly, the drop in the measured response relative to a control, in per cent – in assay [1] is 31%; at Mu-type opioid receptor [2], 91%; in assay [3], 87%; in assay [4], less than 10%. In addition, the Ki (commonly the dissociation constant of the complex between target and ligand, obtained from inhibition or displacement) was 740 nM in assay [5] and 250 nM at Mu-type opioid receptor [6].
Regarding `C=CCN1C[C@@H]2[C@H](c3ccccc3)CC[C@H]1CN2Cc1ccc(C(=O)N(CC)CC)cc1`, the Ki in assay [7] is 1700 nM; at Mu-type opioid receptor [6] it was 7300 nM. Further, the inhibition in assay [1] came out at 73%; on Mu-type opioid receptor [2], 56%; in assay [3], 6%; in assay [4] it was 7%.
Consider `CCCN1C[C@@H]2[C@H](c3ccccc3)CC[C@H]1CN2Cc1ccc(C(=O)N(CC)CC)cc1`, for which the Ki is 2400 nM in assay [7] and 5700 nM on Mu-type opioid receptor [6]. For the same compound, the inhibition in assay [1] is 63%; on Mu-type opioid receptor [2] it was 61%; in assay [3] it was 4%; in assay [4], 1%.
`C=CCN1C[C@@H]2C(c3ccccc3)=CC[C@H]1CN2Cc1ccc(C(=O)N(CC)CC)cc1`: the Ki in assay [7] came to 890 nM; on Mu-type opioid receptor [6] it was 6800 nM. The inhibition is 76% in assay [1], 56% on Mu-type opioid receptor [2], 14% in assay [3] and 9% in assay [4].
For the compound `CCCN1C[C@@H]2C(c3ccccc3)=CC[C@H]1CN2Cc1ccc(C(=O)N(CC)CC)cc1`, the inhibition in assay [1] came out at 22%; at Mu-type opioid receptor [2] it was 55%; in assay [3], 20%; in assay [4], 45%.
In the case of `C=CCN1C[C@@H]2[C@@H](c3ccccc3)CC[C@H]1CN2Cc1ccc(C(=O)N(CC)CC)cc1`, the values for the inhibition constant Ki (in assay [7]; on Mu-type opioid receptor [6]) were 1100 nM and 6320 nM, respectively. For the same compound, the inhibition came to 76% in assay [1], 58% on Mu-type opioid receptor [2], 34% in assay [3] and 14% in assay [4].
Regarding `CCCN1C[C@@H]2[C@@H](c3ccccc3)CC[C@H]1CN2Cc1ccc(C(=O)N(CC)CC)cc1`, the inhibition in assay [1] came out at 49%; at Mu-type opioid receptor [2], 44%; in assay [3], 4%; in assay [4] it was 3%.
